The record followed here is ChEMBL document CHEMBL4028897 (J Med Chem, 2017).

The species entered for one assay is Homo sapiens. Put plainly: Selectivity ratio of Ki for human dopamine D2 long receptor to Ki for human dopamine D3 receptor. A digest of the protocol:
(§1)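 Nonspecific binding defined with 20 μM (+)-butaclamol. Inhibitor spanned 5 log units, two concentrations per decade, in triplicate. Stopped with ice-cold Tris/NaCl wash and glass-fiber filtration.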

Assay [1] deals with T1, D(3) dopamine receptor (Homo sapiens, UniProt P35462). Kind of assay: Displacement of [125I]ABN from human dopamine D3 receptor expressed in HEK293 cell membranes after 60 mins by scintillation counting method.
T1 sequence (P35462 whole entry): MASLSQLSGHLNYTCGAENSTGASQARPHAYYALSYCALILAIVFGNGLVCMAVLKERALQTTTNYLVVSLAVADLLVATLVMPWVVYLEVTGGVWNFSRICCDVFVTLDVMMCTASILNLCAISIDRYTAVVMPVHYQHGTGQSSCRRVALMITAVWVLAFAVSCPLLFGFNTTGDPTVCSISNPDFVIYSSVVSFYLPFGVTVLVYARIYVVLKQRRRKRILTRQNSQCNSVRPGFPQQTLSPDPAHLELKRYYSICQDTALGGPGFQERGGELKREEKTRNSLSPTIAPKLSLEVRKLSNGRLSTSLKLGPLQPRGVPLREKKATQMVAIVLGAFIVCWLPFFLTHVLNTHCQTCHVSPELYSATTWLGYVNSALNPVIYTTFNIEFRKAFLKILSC
A further assay concerns the target D(2) dopamine receptor (Homo sapiens, UniProt P14416). Put plainly: Displacement of [125I]ABN from human dopamine D2 long receptor expressed in HEK293 cell membranes after 60 mins by scintillation counting method. A digest of the protocol: as §1
For assay [2], the target named is T1, D(3) dopamine receptor. Put plainly: Agonist activity at human ProLink-tagged dopamine D3 receptor expressed in human U2OS cells assessed as induction of EA-tagged beta-arrestin binding at 10 times Ki after 90 mins by chemoluminescence assay. The class given is cell-based.
In assay [3] the target is T1, D(3) dopamine receptor. Put plainly: Agonist activity at human dopamine D3 receptor expressed in human U2OS cells assessed as inhibition of forskolin-dependent stimulation of adenylyl cyclase at 10 times Ki. The class given is functional, cell-based.
Assay [4] has as its target T2, 5-hydroxytryptamine receptor 1A (Homo sapiens, UniProt P08908).
T2 sequence (P08908 whole entry): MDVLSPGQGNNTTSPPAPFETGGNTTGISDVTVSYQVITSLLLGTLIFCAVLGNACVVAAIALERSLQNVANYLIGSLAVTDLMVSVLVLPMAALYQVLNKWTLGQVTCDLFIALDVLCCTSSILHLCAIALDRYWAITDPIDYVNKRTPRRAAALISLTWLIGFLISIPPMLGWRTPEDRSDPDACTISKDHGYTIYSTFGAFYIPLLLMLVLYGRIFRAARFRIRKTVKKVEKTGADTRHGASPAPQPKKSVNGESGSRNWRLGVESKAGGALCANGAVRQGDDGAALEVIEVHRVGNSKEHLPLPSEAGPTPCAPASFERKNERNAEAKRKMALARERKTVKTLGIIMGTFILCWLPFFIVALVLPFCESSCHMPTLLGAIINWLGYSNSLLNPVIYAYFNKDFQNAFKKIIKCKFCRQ
Kind of assay: Displacement of [3H]8-OH-DPAT from human 5-HT1A receptor expressed in CHO-K1 cell membranes after 60 mins by scintillation counting method. The gist of the method: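 CHO-K1 membranes expressing human 5-HT1AR in 50 mM Tris-HCl, 10 mM MgSO4, 0.5 mM EDTA, 0.1% ascorbic acid, pH 7.4. […] Nonspecific binding with 10 μM metergoline. Competitor over 5 log units, two per decade, in triplicate. Ice-cold 10 mM Tris-HCl (pH 7.4) wash, glass-fiber filtration.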
(In general: In a radioligand displacement assay an active substance lowers the binding of a labelled ligand.)

Assay [5] deals with 5-hydroxytryptamine receptor 2A (Homo sapiens) (UniProt P28223). Put plainly: Binding affinity to 5-HT2A receptor (unknown origin).
Chain of 5-hydroxytryptamine receptor 2A (Homo sapiens) (P28223 whole entry): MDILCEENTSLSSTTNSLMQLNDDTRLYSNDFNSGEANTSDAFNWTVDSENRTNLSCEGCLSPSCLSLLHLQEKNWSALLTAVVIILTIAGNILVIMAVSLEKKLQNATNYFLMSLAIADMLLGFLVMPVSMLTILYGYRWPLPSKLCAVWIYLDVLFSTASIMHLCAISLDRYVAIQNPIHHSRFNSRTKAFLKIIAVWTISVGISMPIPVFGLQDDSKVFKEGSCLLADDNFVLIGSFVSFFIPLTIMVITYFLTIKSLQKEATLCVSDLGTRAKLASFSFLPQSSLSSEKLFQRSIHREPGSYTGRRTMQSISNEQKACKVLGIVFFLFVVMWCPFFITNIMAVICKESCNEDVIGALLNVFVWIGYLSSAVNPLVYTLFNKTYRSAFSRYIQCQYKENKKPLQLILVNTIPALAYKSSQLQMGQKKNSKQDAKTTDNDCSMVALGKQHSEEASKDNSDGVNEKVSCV
For assay [6], the target named is T3, 5-hydroxytryptamine receptor 2C (Homo sapiens) (UniProt P28335).
T3 sequence (whole entry): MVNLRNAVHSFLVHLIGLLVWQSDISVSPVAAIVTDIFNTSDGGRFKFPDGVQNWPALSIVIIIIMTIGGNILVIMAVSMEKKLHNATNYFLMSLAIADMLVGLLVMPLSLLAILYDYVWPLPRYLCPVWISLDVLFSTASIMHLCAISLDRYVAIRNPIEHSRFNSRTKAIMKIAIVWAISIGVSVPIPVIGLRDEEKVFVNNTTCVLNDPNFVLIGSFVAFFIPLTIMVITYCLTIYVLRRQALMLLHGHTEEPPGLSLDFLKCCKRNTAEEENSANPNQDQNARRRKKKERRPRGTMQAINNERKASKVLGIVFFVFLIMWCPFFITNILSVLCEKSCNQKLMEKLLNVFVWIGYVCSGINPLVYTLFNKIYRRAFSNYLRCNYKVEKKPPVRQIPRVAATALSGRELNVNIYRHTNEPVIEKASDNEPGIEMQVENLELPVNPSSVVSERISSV
Put plainly: Binding affinity to 5-HT2C receptor (unknown origin).

Assay [7] addresses T1, D(3) dopamine receptor. Kind of assay: Partial agonist activity at human dopamine D3 receptor expressed in human U2OS cells assessed as inhibition of forskolin-dependent stimulation of adenylyl cyclase at 10 times Ki. The class given is functional, cell-based.

Calls of active or inactive are those of the source. The rule behind the calls is not given here.

Chain of D(2) dopamine receptor (P14416 whole entry): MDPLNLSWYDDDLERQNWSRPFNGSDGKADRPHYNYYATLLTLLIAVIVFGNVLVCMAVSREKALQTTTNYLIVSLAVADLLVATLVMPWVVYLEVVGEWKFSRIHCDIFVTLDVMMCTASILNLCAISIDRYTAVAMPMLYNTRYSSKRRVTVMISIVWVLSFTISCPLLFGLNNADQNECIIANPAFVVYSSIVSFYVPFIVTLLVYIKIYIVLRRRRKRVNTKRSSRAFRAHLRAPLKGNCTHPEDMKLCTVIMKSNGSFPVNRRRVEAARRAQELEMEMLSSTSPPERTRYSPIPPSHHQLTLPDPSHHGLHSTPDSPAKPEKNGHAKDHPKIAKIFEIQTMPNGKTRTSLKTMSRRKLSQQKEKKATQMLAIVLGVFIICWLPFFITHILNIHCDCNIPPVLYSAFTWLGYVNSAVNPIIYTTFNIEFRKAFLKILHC

The term Ki denotes a measure of affinity in units of concentration, obtained from inhibition or displacement. Read a low Ki as tighter binding. Take `COc1ccccc1N1CC2(CCN(CCCSc3nnc(-c4ccccc4)n3C)CC2)C1`: in the assay listed under Homo sapiens, the Ratio Ki came out at 160. Besides, the Ki at D(3) dopamine receptor [1] came to 235 nM; on D(2) dopamine receptor it was 37600 nM.

As for `COc1ccccc1N1CC2(CN(CCCSc3nnc(-c4ccccc4)n3C)C2)C1`, the Ratio Ki in the assay filed under Homo sapiens stood at 25.5. Besides, the Ki on D(3) dopamine receptor [1] is 833 nM; on D(2) dopamine receptor, 21200 nM.

For `Cn1c(SCCCN2CCC3(CC2)CCN(c2cccc(Cl)c2Cl)CC3)nnc1-c1ccccc1`, the Ratio Ki in the assay listed under Homo sapiens was 91. Further, the Ki on D(3) dopamine receptor [1] came to 82.4 nM; at D(2) dopamine receptor, 7500 nM.

As for `COc1ccccc1N1CCC2(CCN(CCCSc3nnc(-c4ccccc4)n3C)C2)C1` (racemic), in the assay listed under Homo sapiens, the Ratio Ki was found to be 264. For the same molecule, the results for the Ki at D(3) dopamine receptor [1] and at D(2) dopamine receptor were 24.2 nM and 6370 nM, respectively. In addition, the outcome at D(3) dopamine receptor [2] and on D(3) dopamine receptor [3] was inactive.

On to `COc1ccccc1N1CCC12CN(CCCSc1nnc(-c3ccccc3)n1C)C2`, for which, in the assay listed under Homo sapiens, the Ratio Ki was found to be 24. Moreover, the Ki amounted to 4790 nM at D(3) dopamine receptor [1] and 115000 nM on D(2) dopamine receptor.

`COc1ccc(N2CCC3(CCN(CCCSc4nnc(-c5ccccc5)n4C)CC3)CC2)cc1`: the Ratio Ki in the assay filed under Homo sapiens is 1070. The values for the Ki on D(3) dopamine receptor [1] and at D(2) dopamine receptor were 97.7 nM and 105000 nM, respectively.

For the molecule `COc1ccccc1N1CCN(CCCSc2nnc(-c3ccccc3)n2C)CC1`, the Ki at D(3) dopamine receptor [1] is 6.5 nM; in [4], 0.22 nM; at D(2) dopamine receptor, 260 nM.

Regarding `Cn1c(SCCCN2CCC3(CC2)CCN(c2ccccn2)CC3)nnc1-c1ccccc1`, the Ratio Ki in the assay listed under Homo sapiens came to 96.1. For the same molecule, the Ki at D(3) dopamine receptor [1] is 871 nM; on D(2) dopamine receptor, 83700 nM.

`COc1ccccc1N1CCC2(CCN(CCCSc3nnc(-c4ccccc4)n3C)CC2)C1`: the inhibitory constant (Ki) was 19.6 nM on D(3) dopamine receptor [1], 724 nM in assay [4] and 6170 nM on D(2) dopamine receptor. The outcome on D(3) dopamine receptor [2] and at D(3) dopamine receptor [3] was inactive. Moreover, the outcome in assay [5] and in [6] was Active.

`COc1ccccc1N1CCC2(CCN(CCCSc3nnc(-c4ccccc4)n3C)CC2)CC1`: the result (on D(3) dopamine receptor [7]; in [5]; in assay [6]) was Active. Moreover, the Ki at D(3) dopamine receptor [1] worked out at 12 nM; in assay [4] it was 931 nM; at D(2) dopamine receptor it was 10900 nM.

Regarding `Cn1c(SCCCN2CCC3(CC2)CCN(c2cccc(C#N)c2)CC3)nnc1-c1ccccc1`, in the assay filed under Homo sapiens, the Ratio Ki is 130. Besides, the Ki amounted to 438 nM at D(3) dopamine receptor [1] and 57100 nM on D(2) dopamine receptor.

Turning to `COc1ccccc1N1CCC2(CN(CCCSc3nnc(-c4ccccc4)n3C)C2)C1`, the Ratio Ki in the assay listed under Homo sapiens came to 313. In addition, the Ki was 192 nM at D(3) dopamine receptor [1] and 60200 nM at D(2) dopamine receptor.

For the molecule `Cn1c(SCCCN2CCC3(CC2)CCN(c2ccc(F)cc2)CC3)nnc1-c1ccccc1`, the Ratio Ki in the assay filed under Homo sapiens is 383. Moreover, the figures for the inhibition constant (Ki) (at D(3) dopamine receptor [1]; in assay [4]; at D(2) dopamine receptor) were 25.6 nM, 587 nM and 9790 nM, respectively. The result on D(3) dopamine receptor [2] and on D(3) dopamine receptor [3] was inactive. For the same molecule, the result in assay [5] and in assay [6] was Active.

`COc1ccccc1N1CCC12CCN(CCCSc1nnc(-c3ccccc3)n1C)CC2`: the Ratio Ki in the assay listed under Homo sapiens was 173. Besides, the inhibition constant Ki was 169 nM at D(3) dopamine receptor [1] and 29300 nM on D(2) dopamine receptor.

`Cn1c(SCCCN2CC3(CCN3c3ccc(F)cc3)C2)nnc1-c1ccccc1`: in the assay listed under Homo sapiens, the Ratio Ki was greater than 6. Also, the Ki is 18200 nM at D(3) dopamine receptor [1] and greater than 110000 nM on D(2) dopamine receptor.
